Activity calls are given as the source filed them. No cut-off for these calls is given here.
Columns and labels:
Histamine H3 receptor [1] = biological target: T1, Histamine H3 receptor (Homo sapiens, UniProt Q9Y5N1); test: Displacement of [3H]N-alpha-methyl-histamine from human histamine H3 receptor expressed in human HEK293-EBNA cells; assay type: cell-based
Histamine H3 receptor [2] = biological target: T1, Histamine H3 receptor; test: Antagonist activity at human histamine H3 receptor expressed in human HEK293-EBNA cells assessed as inhibition of histamine-induced response at 100 uM by luciferase reporter gene assay; assay type: functional, cell-based
Histamine H3 receptor [3] = biological target: T1, Histamine H3 receptor; test: Agonist activity at human histamine H3 receptor expressed in human HEK293-EBNA cells by luciferase reporter gene assay; assay type: functional, cell-based
Summary of the method: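 Human H3 receptor expressed individually in 293-EBNA cells; compounds tested for agonism at 10^-5 M in a luciferase reporter gene assay.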

T1 sequence (Q9Y5N1 whole entry): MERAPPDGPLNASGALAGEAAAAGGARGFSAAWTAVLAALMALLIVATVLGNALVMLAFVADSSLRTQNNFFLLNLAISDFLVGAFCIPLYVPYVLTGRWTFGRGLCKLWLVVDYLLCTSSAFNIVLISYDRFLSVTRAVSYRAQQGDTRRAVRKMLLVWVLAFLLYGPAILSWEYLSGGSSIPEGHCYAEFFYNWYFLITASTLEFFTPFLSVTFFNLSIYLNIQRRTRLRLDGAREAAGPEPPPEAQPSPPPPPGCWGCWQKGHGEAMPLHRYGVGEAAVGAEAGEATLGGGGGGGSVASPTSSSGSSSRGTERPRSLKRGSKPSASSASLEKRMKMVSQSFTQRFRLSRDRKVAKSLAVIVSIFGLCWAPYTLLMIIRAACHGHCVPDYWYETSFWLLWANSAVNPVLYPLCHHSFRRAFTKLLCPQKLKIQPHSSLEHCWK

| Ki (Histamine H3 receptor [1]) | inhibition (Histamine H3 receptor [2]) | Activity (Histamine H3 receptor [3]) | Structure (SMILES) |
| --- | --- | --- | --- |
| 129 nM |  |  | CC[C@H](CNCc1ccc(Cl)cc1)[C@@H]1C[C@H]1c1cnc[nH]1 |
| 6.7 nM | 88% | inactive | CC[C@@H](CNCc1ccc(Cl)cc1)[C@H]1C[C@@H]1c1c[nH]cn1 |
|  | 96% | inactive | CC[C@H](CNCc1ccc(Cl)cc1)[C@H]1C[C@@H]1c1c[nH]cn1 |
| 19.8 nM | 95% | inactive | CC[C@@H](CNCc1ccc(Cl)cc1)[C@@H]1C[C@H]1c1c[nH]cn1 |
|  | 73% | inactive | CC[C@H](CNCc1ccc(Cl)cc1)[C@@H]1C[C@H]1c1c[nH]cn1 |
| 63 nM |  |  | CC[C@H](CNCc1ccc(Cl)cc1)[C@H]1C[C@@H]1c1cnc[nH]1 |

| Structure (SMILES) | Ki (Histamine H3 receptor [1]) | inhibition (Histamine H3 receptor [2]) | Activity (Histamine H3 receptor [3]) |
| --- | --- | --- | --- |
| Clc1ccc(CNCC[C@H]2C[C@@H]2c2c[nH]cn2)cc1 | 3.6 nM | 100% |  |
| Clc1ccc(CNCC[C@@H]2C[C@H]2c2c[nH]cn2)cc1 | 8.4 nM | 100% |  |
